# Laboratory results reported in ChEMBL document CHEMBL1122988, “Studies on antianaphylactic agents. 7. Synthesis of antiallergic 5-oxo-5H-[1]benzopyrano[2,3-b]pyridines” (1985).
# What was measured:
# Format in all cases: functional
# [1] = system: Rattus norvegicus; assay: Anti-passive cutaneous anaphylaxis activity in rat (intravenous administration); settings: read-out: ID50 (the source's name)
# Method in brief: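 Male Sprague-Dawley rats (8 weeks, ~280 g) were sensitized passively. Antiserum was raised with egg albumin im plus killed B. pertussis ip, and diluted fourfold. Four 0.05-mL intradermal dorsal injections were given, with a 72-h latency. Challenge was iv with 5 mg egg albumin plus 10 mg Evans blue in 1 mL saline. Drug in saline or PEG 400 was given iv immediately before challenge. Dye leakage area was read at 30 min. ID50 came from a least-squares log dose–area fit.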
# [2] = system: Rattus norvegicus; assay: Compound was evaluated for anti passive cutaneous anaphylaxis activity in nonfasted rat, administered through intravenous route; settings: oral, in the assay text read “oral” for “intravenous”, read-out: ID50 (the source's name)
# [3] = system: Rattus norvegicus; assay: Compound was evaluated for anti passive cutaneous anaphylaxis activity in nonfasted rats administered oral route; settings: read-out: ID50 (the source's name)
# Method in brief: (§1)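 Homologous rat PCA in male Sprague-Dawley rats (8 weeks, ~280 g). Skin sites received 72 h of exposure to fourfold-diluted egg albumin antiserum. Drug was suspended in 5% gum arabic and given orally 5 min before iv challenge with egg albumin and Evans blue. Rats were bled 30 min later and dye leakage area (mm2) was measured. ID50 came from least-squares log dose regression, with Fieller fiducial limits.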
# [4] = system: Rattus norvegicus; assay: Compound was evaluated for anti passive cutaneous anaphylaxis activity in fasted rats administered oral route; settings: read-out: ID50 (the source's name); method in brief: as §1
# [5] = system: Rattus norvegicus; assay: Compound was evaluated for anti passive cutaneous anaphylaxis activity in fasted rat, administered through intravenous route; settings: oral, in the assay text read “oral” for “intravenous”, read-out: ID50 (the source's name)
smiles,measurement,setting,value
CNc1nc2oc3ccc(C(C)C)cc3c(=O)c2cc1C(=O)O,ED50,[1],0.39 mg/kg
CCc1ccc2oc3nc(N)c(C(=O)O)cc3c(=O)c2c1,ED50,[1],0.14 mg/kg
same,ED50,[2],5.4 mg/kg
O=C(O)c1cnc2oc3ccccc3c(=O)c2c1,ED50,[1],0.63 mg/kg
O=c1c2ccccc2oc2ncc(-c3nn[nH]n3)cc12,ED50,[1],0.44 mg/kg
Cc1ccc2oc3nc(O)c(C(=O)O)cc3c(=O)c2c1,ED50,[1],0.1 mg/kg
CCONc1nc2oc3ccc(C(C)C)cc3c(=O)c2cc1C(=O)O,ED50,[1],0.014 mg/kg
CONc1nc2oc3ccc(C(C)C)cc3c(=O)c2cc1C(=O)O,ED50,[3],4.6 mg/kg
same,ED50,[1],0.0076 mg/kg
same,ED50,[4],0.59 mg/kg
CCc1ccc2oc3nc(C)c(C(=O)O)cc3c(=O)c2c1,ED50,[1],0.73 mg/kg
CCc1ccc(O)c(C(=O)c2cc(C(=O)O)c(C)nc2O)c1,ED50,[1],> 20 mg/kg
CCc1ccc2oc3nc(OC)c(C(=O)O)cc3c(=O)c2c1,ED50,[1],0.5 mg/kg
COc1ccc2oc3nc(O)c(C(=O)O)cc3c(=O)c2c1,ED50,[1],0.042 mg/kg
CC(C)c1ccc2oc3nc(O)c(C(=O)O)cc3c(=O)c2c1,ED50,[1],0.02 mg/kg
O=C(O)c1cc2c(=O)c3ccccc3oc2nc1O,ED50,[1],0.62 mg/kg
CCc1ccc2oc3nc(O)c(C(=O)O)cc3c(=O)c2c1,ED50,[1],0.041 mg/kg
CC(C)(C)c1ccc2oc3ncc(-c4nn[nH]n4)cc3c(=O)c2c1,ED50,[3],6 mg/kg
same,ED50,[1],0.047 mg/kg
CCc1ccc2oc3ncc(-c4nn[nH]n4)cc3c(=O)c2c1,ED50,[3],6.4 mg/kg
same,ED50,[1],0.11 mg/kg
CC(C)c1ccc2oc3ncc(C(=O)O)cc3c(=O)c2c1,ED50,[3],1.2 mg/kg
same,ED50,[1],0.059 mg/kg
Cc1cc(C)c2oc3ncc(-c4nn[nH]n4)cc3c(=O)c2c1,ED50,[1],0.31 mg/kg
CC(C)c1ccc2oc3nc(N)c(-c4nn[nH]n4)cc3c(=O)c2c1,ED50,[1],0.064 mg/kg
CONc1nc2oc3ccc(C(C)C)cc3c(=O)c2cc1-c1nn[nH]n1,ED50,[1],0.19 mg/kg
CCCCONc1nc2oc3ccc(C(C)C)cc3c(=O)c2cc1C(=O)O,ED50,[3],3.5 mg/kg
same,ED50,[1],0.028 mg/kg
COc1cccc2c(=O)c3cc(C(=O)O)c(O)nc3oc12,ED50,[1],0.1 mg/kg
COc1cccc2c(=O)c3cc(C(=O)O)c(N)nc3oc12,ED50,[1],0.45 mg/kg
Cc1cc(C)c2oc3nc(O)c(C(=O)O)cc3c(=O)c2c1,ED50,[1],0.12 mg/kg
O=c1c2cc(-c3nn[nH]n3)cnc2oc2ccc3ccccc3c12,ED50,[1],0.84 mg/kg
CC(C)c1ccc2oc3nc(NO)c(C(=O)O)cc3c(=O)c2c1,ED50,[3],1 mg/kg
same,ED50,[1],0.018 mg/kg
CC(C)c1ccc2oc3ncc(-c4nn[nH]n4)cc3c(=O)c2c1,ED50,[3],0.46 mg/kg
same,ED50,[1],0.0096 mg/kg
same,ED50,[4],0.034 mg/kg
CCCCc1ccc2oc3nc(N)c(C(=O)O)cc3c(=O)c2c1,ED50,[1],1.1 mg/kg
CCc1ccc2oc3ncc(C(=O)O)cc3c(=O)c2c1,ED50,[1],0.034 mg/kg
same,ED50,[2],0.95 mg/kg
same,ED50,[5],0.18 mg/kg
CC(C)c1ccc2oc3nc(N)c(C(=O)O)cc3c(=O)c2c1 [AMLEXANOX],ED50,[3],6.1 mg/kg
same,ED50,[1],0.032 mg/kg
same,ED50,[4],0.73 mg/kg
O=C([O-])c1cc(=O)c2c(OCC(O)COc3cccc4oc(C(=O)[O-])cc(=O)c34)cccc2o1.[Na+].[Na+] [CROMOLYN SODIUM],ED50,[1],1.4 mg/kg
